Tb MetRS inh: T. brucei MetRS inhibitors, primary screen, biochemical, luminescence | 360,000 compounds, 0.4% hits | purified T. brucei MetRS, ATP depletion, Kinase-Glo luminescence | inhibition, % at 11.9 µM | methionyl-tRNA synthetase (Trypanosoma brucei brucei);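 active = inhibition above a per-plate cutoff of the control wells' mean inhibition plus 3 SD, cut at about 5.5% in these data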;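 note: 0% = DMSO wells median and 100% = median of wells with control inhibitor compound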
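Dosing: 11.9 µM compound single dose, 0.9% DMSO; Assay system: purified T. brucei MetRS enzyme; Measured by: Kinase-Glo luciferase luminescence reporting remaining unconsumed ATP; Schedule: 15 min plus 2 h at 25 °C.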
MC4R antag cAMP: MC4R antagonists of cAMP signaling, primary screen, cell-based, TR-FRET, antagonist arm of biased-ligand search; 360,000 compounds, 0.48% hits; inhibition, % at 6.5 µM; MC4R-expressing cells, MTII-stimulated cAMP, LANCE TR-FRET; Melanocortin receptor 4 (Homo sapiens), P32245;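 active = inhibition above its plate's cutoff, the mean of tested wells on that plate plus 3 SD, cut at about 29% in these data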;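 note: 0% = Melanotan II alone and 100% = Melanotan II plus saturating MCL0020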
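Material: U2OS-MC4R stable cell line | Reagent: Melanotan II challenge after compound preincubation | Doses: One concentration, 6.5 µM nominal | Incubation: 30-min compound preincubation, 1-h Melanotan II challenge, 1-h detection, room temperature | Signal: TR-FRET cAMP assay | Replicates: One well per compound, no replicates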
TAG inh: inhibitors of triacylglycerol accumulation, primary screen, cell-based, uHTS, fluorescence, H9c2; H9c2 cells, Nile Red lipid (TAG) fluorescence; cells loaded with 200 µM oleic acid; inhibition, % at 12.5 µM; 230,000 compounds, 0.66% hits;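 active = pattern-corrected inhibition of lipid staining of at least 50% with the nuclear-stain viability signal not falling by more than 50%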;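 note: 0% = DMSO wells and 100% = triacsin C control wells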
aDG glyco up: activators of alpha-DG glycosylation, primary screen, uHTS, Pro5-aDG cells, AlphaScreen | alpha-DG glycosylation AlphaScreen (IIH6); 0% Pro5, 100% B10-LARGE cell signal | activation, % at 10 µM | 360,000 compounds, 0.22% hits | AID 624168, 2012;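 active = activation of at least 8% versus controls, or a plate z-score of at least 8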;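 note: Pro5 are CHO cells carrying HIG-tagged alpha-DG that lacks glycosylation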
MC4R barr agon: MC4R agonists recruiting beta-arrestin, primary screen, cell-based, luminescence, agonist arm of biased-ligand search; U2OS MC4R beta-arrestin complementation; percent of melanotan II response, DMSO zero; AID 540308, 2011; activation, % at 8.9 µM; 360,000 compounds, 0.98% hits;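 active = activation above a per-plate cutoff, the mean activation of sample wells on that plate plus 3 SD, cut at about 8% in these data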
NTR1 ag: agonists of human NTR1, primary screen, imaging, U2OS cells, beta-arrestin-GFP, high content | NTR1-U2OS beta-arrestin-GFP spot imaging, agonist mode | activation, % at 20 µM | 330,000 compounds, 0.17% hits | AID 493036, 2011;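 active = activation at or above 40% of the spot to cytoplasm intensity ratio, with at least 20 cells analyzed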;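 note: 0% = DMSO without peptide and 100% = 100 nM NTR1 peptide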
Target sequence (P30989 whole entry, looked up): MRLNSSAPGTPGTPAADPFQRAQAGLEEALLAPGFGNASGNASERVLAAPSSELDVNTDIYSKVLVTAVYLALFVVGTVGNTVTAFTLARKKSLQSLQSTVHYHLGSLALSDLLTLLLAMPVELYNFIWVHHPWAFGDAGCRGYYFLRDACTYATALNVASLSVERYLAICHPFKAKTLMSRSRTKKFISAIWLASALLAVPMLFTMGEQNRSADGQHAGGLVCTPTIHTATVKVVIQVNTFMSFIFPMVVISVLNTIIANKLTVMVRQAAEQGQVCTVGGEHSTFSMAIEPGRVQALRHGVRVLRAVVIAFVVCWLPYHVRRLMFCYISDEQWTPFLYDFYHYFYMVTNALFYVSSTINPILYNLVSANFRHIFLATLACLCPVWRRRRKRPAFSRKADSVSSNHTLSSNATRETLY
TbMetRS confirm: T. brucei MetRS inhibitors, confirmation, biochemical, luminescence | shares compounds with Tb MetRS inh | T. brucei MetRS enzyme, luminescence (ATP depletion) | inhibition, % at 11.9 µM | 1,400 compounds, 93% hits | AID 624412, 2012; in the data active = inhibition above about 7%
Jurkat tox: Jurkat T cell cytotoxicity, cytotoxicity control for T. brucei MetRS inhibitor project, luminescence, high throughput | shares compounds with Tb MetRS inh | Jurkat cells viability, ATP luminescence | inhibition, % at 8.3 µM | 1,400 compounds, 12% hits | AID 624413, 2012; in the data active = inhibition above about 15%;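 note: 0% = vehicle and 100% = reference inhibitor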
Tb MetRS inh FP: T. brucei MetRS inhibitors, orthogonal assay for T. brucei MetRS inhibitor project, biochemical, fluorescence polarization | AID 651607, 2012 | inhibition, % at 11.9 µM | shares compounds with Tb MetRS inh | purified T. brucei MetRS | 1,400 compounds, 44% hits; in the data active = inhibition above about 17%;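 note: 0% = vehicle wells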
TAG conf: triacylglycerol accumulation inhibitors, retest, confirmation, cell-based, single concentration, Nile Red fluorescence, H9c2; 990 compounds, 71% hits; AID 651629, 2012; H9c2 lipid accumulation; cells loaded with 200 µM oleic acid; inhibition, % at 12.5 µM; shares compounds with TAG inh;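 active = mean inhibition across replicates of 40% or more; inactive = mean inhibition below 40%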;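 note: plate controls were DMSO only wells for no effect and Triacsin C treated wells for full effect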
The depositor's hits bear a star; · = not tested or not shown. An excerpt weighted towards active compounds, which were near 2.4% of everything screened.

SMILES	Tb MetRS inh	MC4R antag cAMP	TAG inh	aDG glyco up	MC4R barr agon	NTR1 ag	TbMetRS confirm	Jurkat tox	Tb MetRS inh FP	others
CCCn1c(NCc2cc(OC)ccc2OC)nc2ccccc21	11*	8	-2	0	-3	1	20*	5	4
CCOC(=O)C1=CCN(S(=O)(=O)c2ccc(Br)cc2)C1c1ccccc1 (configuration not stated)	-1	·	·	0	·	·	·	·	·
O=c1cc(-c2ccccc2)[nH]c2ccc(F)cc12	0	-17	65*	0	-2	·	·	·	·	TAG conf=52*
CN=C1SC(CC(=O)Nc2ccccc2F)C(=O)N1C (configuration not stated)	0	-1	4	0	0	0	·	·	·
CN(C#N)c1nc(N2CCOCC2)nc(N2CCOCC2)n1	-3	6	17	0	1	0	·	·	·
O=C(Nc1nc(-c2ccccn2)cs1)C1COc2ccccc2O1 (configuration not stated)	0	7	15	0	-3	4	·	·	·
CCOC(=O)[C@]12CCC=C1N(CCC1=CCCCC1)C(=O)[C@H](CC(=O)N1CCSCC1)C2	0	·	·	0	·	·	·	·	·
CC(C)[C@H](NC(=O)OC(C)(C)C)c1cc(C(=O)N2CCOCC2)c(N)s1	0	·	·	0	·	·	·	·	·
Cc1ccc(NC(=O)CN(C)C(=O)c2ccc(C(F)(F)F)cc2)cc1	6.2*	-2	-5	0	1	0	26*	6	10
O=Cc1ccc(-c2ccc([N+](=O)[O-])cc2Cl)o1	6.5*	4	5	0	0	·	12*	-4	7
FC(F)Oc1ccc(NC(=S)NCc2nc3ccccc3[nH]2)cc1	55*	7	-5	0	-1	1	65*	9	40*
Cc1ccc(-c2cnc(C(O)c3ccc(Cl)c(Cl)c3)[nH]2)cc1 (configuration not stated)	9.4*	0	4	0	7	·	37*	-10	14
COc1cc(F)ccc1-c1csc(C(O)(c2ccccc2)C(F)(F)F)n1 (configuration not stated)	0	15	-4	0	0	·	·	·	·
CC(=O)Nc1ccc(SC[C@H](Cc2ccccc2)N2CCN(CC(C)C)CCC2=O)cc1	0	9	3	0	1	-2	·	·	·
O=C(O)CCCCCn1c(SCC(=O)c2ccc(O)c(O)c2)nc2ccsc2c1=O	6.2*	6	·	0	-2	-2	14*	0	36*
COc1ccc(-c2ccc3[nH]c4c(c3c2)CCN2C(=O)[C@@H]([C@H](C)O)[C@@H](N(C)C(=O)Nc3cc(Cl)cc(Cl)c3)C[C@@H]42)cc1	7.8*	21	62*	1	0	·	11*	13	12	TAG conf=63*
Cc1ccc2nc(C3CCCN(C(=S)Nc4ccccc4C)C3)[nH]c2c1 (configuration not stated)	6.8*	5	·	0	-2	1	46*	3	22*
O=C(CN1CCN(Cc2ccc3c(c2)OCO3)CC1)c1c[nH]c2ccccc12	14*	0	14	0	-1	1	27*	-3	9
O=C(NCc1nc2ncc(Br)cc2[nH]1)c1ccccc1	6.8*	9	0	0	-1	-2	16*	1	8
NC(=O)N/N=C/c1ccc(-c2ccc([N+](=O)[O-])cc2)o1	-1	-25	3	0	-1	3	·	·	·
Cc1cccc(C)c1NC(=O)C1(C)CCC(=O)N1CCc1c[nH]c2ccccc12 (configuration not stated)	1	·	·	0	·	·	·	·	·
COC(=O)[C@@]12C[C@@H](CC(=O)NCc3cccc4ccccc34)C(=O)N(CCc3ccc(OC)c(OC)c3)C1=CCC(C)(C)C2	-1	·	·	0	·	·	·	·	·
C[C@H](CO)N1C[C@H](C)[C@@H](CN(C)C(=O)Nc2ccc(C(F)(F)F)cc2)Oc2c(NC(=O)Nc3ccc(C(F)(F)F)cc3)cccc2C1=O	0	24	19	1	-1	26	·	·	·
O=S1(=O)CC(N2CCN(CCO)CC2)CN1Cc1cn(Cc2ccc(C(F)(F)F)cc2)nn1 (configuration not stated)	0	·	·	0	·	·	·	·	·
CCCCCNC(=O)C(c1cccc2ccccc12)n1c(=O)c(-c2cc3ccccc3[nH]2)nc2ccccc21 (configuration not stated)	0	·	·	2	·	·	·	·	·
O=[N+]([O-])c1ccc(OCc2cnc(Cl)s2)c([N+](=O)[O-])c1	6.7*	7	-5	0	-2	0	18*	1	16
CCCCCc1cc(=O)oc2c(C(CCN3CCN(c4ccccc4)CC3)c3ccc4c(c3)OCO4)c(OC)cc(OC)c12 (configuration not stated)	0	0	65*	0	-1	-2	·	·	·	TAG conf=74*
COc1ccc(-c2sc3ccc(N4CCOCC4)cc3c2C#CCCO)cc1	0	15	51*	0	-1	26	·	·	·	TAG conf=55*
O=C(NCc1ccccn1)C1CCC(=O)N(Cc2ccc(Cl)cc2)C1 (configuration not stated)	1	10	·	-1	-2	2	·	·	·
COc1ccc(CNC(=O)CSc2nc3ccccc3n2C(C)=O)cc1	17*	10	·	0	0	-1	29*	-3	10
